The values that follow come from ChEMBL document CHEMBL2146402, “Cytotoxic lignans from fruits of Cleistanthus indochinensis: synthesis of cleistantoxin derivatives” (J Nat Prod, 2012).

The IC50 is the concentration needed to halve the response being measured. The low end stands for greater potency in that assay, the high end for weaker potency in that assay.

SMILES strings stand for the structures. Activity calls are given as the source filed them. The calls are words filed in the database; no cut-off is given here.

What all share (format): functional, cell-based
In experiment [1] the test system is KB. Description: Cytotoxicity against human KB cells at 100 ug/mL after 72 hrs by neutral red assay.
A further experiment deals with MCF7. As to the kind of experiment: Cytotoxicity against human MCF7 cells.
A short description of experiment [2]: Cytotoxicity against human MCF7/R cells. To be noted: MCF7R.
The test system of another experiment is HT-29. As to the kind of experiment: Cytotoxicity against human HT-29 cells.
In experiment [3] the test system is KB. As to the kind of experiment: Cytotoxicity against human KB cells after 72 hrs by neutral red assay. The method in brief:
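KB human nasopharynx carcinoma cells grown in D-MEM with 10% fetal calf serum, 2 mM L-glutamine, penicillin G, streptomycin and gentamicin. Seeded at 3 × 10³ cells/mL and exposed to compounds (stocks in DMSO/H₂O 1:9) for 72 h at 37 °C in air/CO₂ 95:5. Living cells stained with neutral red, OD read at 540 nm. IC50 is the concentration reducing growth to 50% of control. Taxotere reference.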

On to `COc1c2c(cc3c1[C@H]1C(=O)OC[C@H]1[C@H](C(=O)NCc1ccco1)[C@@H]3c1ccc3c(c1)OCO3)OCO2`, for which, in the experiment on KB [1], the result was inactive.

Regarding `COc1c2c(cc3c1[C@H]1C(=O)OC[C@H]1[C@H](C(=O)NCc1ccc(F)cc1)[C@@H]3c1ccc3c(c1)OCO3)OCO2`, the result in the experiment with KB [1] was inactive.

Regarding `COc1c2c(cc3c1[C@H](O)[C@H]1COC(=O)[C@@H]1[C@@H]3c1ccc3c(c1)OCO3)OCO2` [CLEISTANTOXIN], the IC50 stood at 36 nM in the experiment with MCF7, 14 nM in experiment [2], 35 nM with HT-29 and 22 nM in the experiment with KB [3].

For the compound `COc1c2c(cc3c1[C@H]1C(=O)OC[C@H]1[C@H](C(=O)N(Cc1ccccc1)Cc1ccccc1)[C@@H]3c1ccc3c(c1)OCO3)OCO2`, the outcome with KB [1] was inactive.

Consider `COc1c2c(cc3c1[C@H]1C(=O)OC[C@H]1[C@H](C(=O)O)[C@@H]3c1ccc3c(c1)OCO3)OCO2`, for which the result in the experiment on KB [1] was inactive.

Consider `COc1c2c(cc3c1[C@H]1C(=O)OC[C@H]1[C@H](C(=O)NC1CCCCCC1)[C@@H]3c1ccc3c(c1)OCO3)OCO2`, for which, in the experiment with KB [3], inhibition was half-maximal at 26 µg/mL (IC50).

Take `COc1c2c(cc3c1[C@H]1C(=O)OC[C@H]1[C@H](C(=O)NC1CCCC1)[C@@H]3c1ccc3c(c1)OCO3)OCO2`: in the experiment with KB [1], the result was inactive.

As for `COc1c2c(cc3c1[C@H]1C(=O)OC[C@H]1[C@H](C(=O)NCc1ccc(Cl)c(Cl)c1)[C@@H]3c1ccc3c(c1)OCO3)OCO2`, the result in the experiment with KB [1] was inactive.

As to `COc1c2c(cc3c1[C@H]1C(=O)OC[C@H]1[C@H](C(=O)n1ccnc1)[C@@H]3c1ccc3c(c1)OCO3)OCO2`, in the experiment on KB [1], the outcome was inactive.

Consider `COc1c2c(cc3c1[C@@H](C#N)[C@H]1COC(=O)[C@@H]1[C@@H]3c1ccc3c(c1)OCO3)OCO2`, for which, in the experiment with KB [3], the IC50 amounted to 1.2 µg/mL.

In the case of `COc1c2c(cc3c1[C@H]1C(=O)OC[C@H]1[C@H](C(=O)N1CCCCC1)[C@@H]3c1ccc3c(c1)OCO3)OCO2`, the midpoint of inhibition in the experiment with KB [3], the IC50, lay at 42 µg/mL. Compared with the last compound, the IC50 is about 35-fold higher.

With `COc1c2c(cc3c1[C@@H]1OC(=O)[C@H]([C@@H]3c3ccc4c(c3)OCO4)[C@@H]1CO)OCO2` [NEOCLEISTANTOXIN], the IC50 in the experiment with KB [3] came out at 1400 nM. This counts as single-digit micromolar.
